According to the M2OR odorant receptor database:

Experiments:
Conditions in all cases: stereoisomer not certain
[1] = molecular target: T1, OR1A1 (Homo sapiens) (UniProt Q9P1Q5)
T1 sequence (whole entry): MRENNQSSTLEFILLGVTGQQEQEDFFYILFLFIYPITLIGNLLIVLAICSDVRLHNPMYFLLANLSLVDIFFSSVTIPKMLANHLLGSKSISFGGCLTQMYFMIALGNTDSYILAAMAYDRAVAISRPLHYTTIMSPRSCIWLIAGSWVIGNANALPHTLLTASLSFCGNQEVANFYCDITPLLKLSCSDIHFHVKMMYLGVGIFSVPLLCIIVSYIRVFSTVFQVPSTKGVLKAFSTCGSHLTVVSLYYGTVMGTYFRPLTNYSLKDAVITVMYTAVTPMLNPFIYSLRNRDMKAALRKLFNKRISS
Outline: (§1)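 Each receptor–molecule pair is labelled responsive or non-responsive (inactive) according to whether the original authors judged the measured signal statistically different from baseline. The data were taken from the main text and supplementary material of published papers and checked for typos and inconsistencies. Assay methods differed by source, with transient luciferase assays in mammalian cell lines being common.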

[2] = molecular target: T2, OR13C2 (Homo sapiens) (UniProt Q8NGS9)
T2 sequence (whole entry): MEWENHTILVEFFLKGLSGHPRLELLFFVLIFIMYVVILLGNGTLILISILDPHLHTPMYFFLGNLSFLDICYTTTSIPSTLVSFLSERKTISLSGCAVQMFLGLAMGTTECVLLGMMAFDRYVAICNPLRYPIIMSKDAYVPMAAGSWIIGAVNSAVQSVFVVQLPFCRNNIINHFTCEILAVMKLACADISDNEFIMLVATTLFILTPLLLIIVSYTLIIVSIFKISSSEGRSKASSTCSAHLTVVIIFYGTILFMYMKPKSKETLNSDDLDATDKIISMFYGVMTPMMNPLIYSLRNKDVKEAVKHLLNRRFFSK
Outline: as §1

[3] = molecular target: T3, OR13C3 (Homo sapiens) (UniProt Q8NGS6)
T3 sequence (whole entry): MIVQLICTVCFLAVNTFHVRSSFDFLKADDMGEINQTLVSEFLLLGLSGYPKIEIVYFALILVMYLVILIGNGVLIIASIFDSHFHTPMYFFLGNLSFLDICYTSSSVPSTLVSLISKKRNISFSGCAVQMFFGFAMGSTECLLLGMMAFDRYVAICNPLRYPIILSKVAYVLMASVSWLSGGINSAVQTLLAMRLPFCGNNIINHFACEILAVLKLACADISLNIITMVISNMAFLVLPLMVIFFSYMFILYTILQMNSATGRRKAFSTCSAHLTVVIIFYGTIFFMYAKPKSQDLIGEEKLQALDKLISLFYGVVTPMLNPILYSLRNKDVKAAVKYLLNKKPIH
Outline: as §1

[4] = molecular target: T4, OR13C4 (Homo sapiens) (UniProt Q8NGS5)
T4 sequence (whole entry): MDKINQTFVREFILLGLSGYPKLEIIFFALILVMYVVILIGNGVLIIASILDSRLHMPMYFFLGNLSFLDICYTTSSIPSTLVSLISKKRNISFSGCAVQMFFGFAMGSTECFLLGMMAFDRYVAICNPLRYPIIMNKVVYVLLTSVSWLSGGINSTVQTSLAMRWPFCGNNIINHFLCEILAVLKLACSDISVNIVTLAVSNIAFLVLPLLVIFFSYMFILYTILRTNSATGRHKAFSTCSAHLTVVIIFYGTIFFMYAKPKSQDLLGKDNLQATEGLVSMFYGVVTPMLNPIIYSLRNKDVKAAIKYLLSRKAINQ
Outline: as §1

[5] = molecular target: T5, OR13C5 (Homo sapiens) (UniProt Q8NGS8)
T5 sequence (whole entry): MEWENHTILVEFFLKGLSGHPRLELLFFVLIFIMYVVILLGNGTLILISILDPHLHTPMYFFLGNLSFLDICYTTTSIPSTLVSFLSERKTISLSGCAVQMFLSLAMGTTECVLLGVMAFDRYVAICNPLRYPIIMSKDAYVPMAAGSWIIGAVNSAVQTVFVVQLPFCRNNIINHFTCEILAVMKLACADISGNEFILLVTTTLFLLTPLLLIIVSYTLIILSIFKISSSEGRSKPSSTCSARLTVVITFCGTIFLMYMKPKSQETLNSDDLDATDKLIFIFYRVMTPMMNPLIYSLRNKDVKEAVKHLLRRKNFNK
Outline: as §1

[6] = molecular target: T6, OR13C8 (Homo sapiens) (UniProt Q8NGS7)
T6 sequence (whole entry): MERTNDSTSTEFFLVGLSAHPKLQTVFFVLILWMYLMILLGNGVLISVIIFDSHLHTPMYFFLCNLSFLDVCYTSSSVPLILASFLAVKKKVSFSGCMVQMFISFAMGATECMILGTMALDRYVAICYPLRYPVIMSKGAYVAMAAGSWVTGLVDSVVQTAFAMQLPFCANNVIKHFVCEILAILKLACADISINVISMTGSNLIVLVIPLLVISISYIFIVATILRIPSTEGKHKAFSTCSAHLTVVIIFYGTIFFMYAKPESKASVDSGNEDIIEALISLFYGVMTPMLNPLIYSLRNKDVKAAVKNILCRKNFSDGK
Outline: as §1

[7] = molecular target: T7, OR13C9 (Homo sapiens) (UniProt Q8NGT0)
T7 sequence (whole entry): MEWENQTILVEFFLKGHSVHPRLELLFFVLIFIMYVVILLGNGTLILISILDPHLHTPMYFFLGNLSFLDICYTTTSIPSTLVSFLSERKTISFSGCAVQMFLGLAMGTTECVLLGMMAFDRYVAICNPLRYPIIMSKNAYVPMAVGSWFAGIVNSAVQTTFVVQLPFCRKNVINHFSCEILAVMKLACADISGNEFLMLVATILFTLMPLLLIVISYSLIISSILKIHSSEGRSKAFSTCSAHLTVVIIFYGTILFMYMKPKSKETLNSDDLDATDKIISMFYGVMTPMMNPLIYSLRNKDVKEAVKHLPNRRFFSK
Outline: as §1

[8] = molecular target: T8, OR13D1 (Homo sapiens) (UniProt Q8NGV5)
T8 sequence (whole entry): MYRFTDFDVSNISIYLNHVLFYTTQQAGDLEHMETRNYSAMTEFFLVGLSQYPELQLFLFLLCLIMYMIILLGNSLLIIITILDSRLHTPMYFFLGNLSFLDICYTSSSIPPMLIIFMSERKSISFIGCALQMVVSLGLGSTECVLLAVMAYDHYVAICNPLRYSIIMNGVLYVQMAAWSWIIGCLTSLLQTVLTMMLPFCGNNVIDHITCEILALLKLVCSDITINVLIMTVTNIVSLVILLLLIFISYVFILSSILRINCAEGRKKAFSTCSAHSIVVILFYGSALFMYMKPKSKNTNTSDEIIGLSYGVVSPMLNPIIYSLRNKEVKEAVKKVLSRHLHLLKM
Outline: as §1

[9] = molecular target: T9, OR13F1 (Homo sapiens) (UniProt Q8NGS4)
T9 sequence (whole entry): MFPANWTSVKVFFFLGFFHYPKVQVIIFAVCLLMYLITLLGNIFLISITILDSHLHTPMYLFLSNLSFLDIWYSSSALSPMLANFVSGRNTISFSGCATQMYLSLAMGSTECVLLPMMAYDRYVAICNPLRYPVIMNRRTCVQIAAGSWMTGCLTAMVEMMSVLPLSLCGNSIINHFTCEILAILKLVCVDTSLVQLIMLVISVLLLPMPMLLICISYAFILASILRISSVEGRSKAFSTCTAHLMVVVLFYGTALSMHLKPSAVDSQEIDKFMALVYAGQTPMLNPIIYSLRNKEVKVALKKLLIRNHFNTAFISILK
Outline: as §1

[10] = molecular target: T10, OR13G1 (Homo sapiens) (UniProt Q8NGZ3)
T10 sequence (whole entry): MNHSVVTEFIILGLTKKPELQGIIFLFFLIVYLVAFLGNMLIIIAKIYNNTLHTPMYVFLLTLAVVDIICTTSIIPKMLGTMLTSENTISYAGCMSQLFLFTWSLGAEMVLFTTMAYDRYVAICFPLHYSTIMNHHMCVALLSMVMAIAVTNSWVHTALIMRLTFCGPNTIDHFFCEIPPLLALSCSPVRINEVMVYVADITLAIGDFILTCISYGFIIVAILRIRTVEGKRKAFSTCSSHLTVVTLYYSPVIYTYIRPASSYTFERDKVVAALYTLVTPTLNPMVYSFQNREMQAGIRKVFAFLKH
Outline: as §1

[11] = molecular target: T11, OR13H1 (Homo sapiens) (UniProt Q8NG92)
T11 sequence (whole entry): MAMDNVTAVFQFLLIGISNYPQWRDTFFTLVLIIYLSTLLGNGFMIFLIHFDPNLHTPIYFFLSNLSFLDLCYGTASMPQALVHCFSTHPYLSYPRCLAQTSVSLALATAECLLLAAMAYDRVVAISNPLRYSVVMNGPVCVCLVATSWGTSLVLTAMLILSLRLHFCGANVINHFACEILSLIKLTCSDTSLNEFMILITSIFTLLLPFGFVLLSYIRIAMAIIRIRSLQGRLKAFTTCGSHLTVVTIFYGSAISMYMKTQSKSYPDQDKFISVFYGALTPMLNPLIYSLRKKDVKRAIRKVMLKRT
Outline: as §1

[12] = molecular target: T12, OR13J1 (Homo sapiens) (UniProt Q8NGT2)
T12 sequence (whole entry): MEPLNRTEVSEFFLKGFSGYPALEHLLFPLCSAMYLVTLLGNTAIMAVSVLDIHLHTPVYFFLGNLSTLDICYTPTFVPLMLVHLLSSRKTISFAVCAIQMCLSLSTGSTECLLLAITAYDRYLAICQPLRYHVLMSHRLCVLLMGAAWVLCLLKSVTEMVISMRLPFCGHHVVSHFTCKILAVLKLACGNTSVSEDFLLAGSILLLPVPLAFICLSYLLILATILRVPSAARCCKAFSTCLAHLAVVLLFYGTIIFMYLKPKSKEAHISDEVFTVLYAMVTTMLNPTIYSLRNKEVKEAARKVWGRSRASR
Outline: as §1

[13] = molecular target: T13, OR14A16 (Homo sapiens) (UniProt Q8NHC5)
T13 sequence (whole entry): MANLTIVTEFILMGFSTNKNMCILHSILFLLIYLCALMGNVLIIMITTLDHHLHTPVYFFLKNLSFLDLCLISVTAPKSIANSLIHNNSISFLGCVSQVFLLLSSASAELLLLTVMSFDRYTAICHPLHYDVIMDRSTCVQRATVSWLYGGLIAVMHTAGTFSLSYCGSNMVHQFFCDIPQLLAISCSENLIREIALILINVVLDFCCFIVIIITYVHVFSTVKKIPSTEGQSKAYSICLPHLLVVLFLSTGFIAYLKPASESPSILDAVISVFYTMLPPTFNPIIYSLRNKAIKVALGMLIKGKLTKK
Outline: as §1

[14] = molecular target: T14, OR14A2 (Homo sapiens) (UniProt Q96R54)
T14 sequence (whole entry): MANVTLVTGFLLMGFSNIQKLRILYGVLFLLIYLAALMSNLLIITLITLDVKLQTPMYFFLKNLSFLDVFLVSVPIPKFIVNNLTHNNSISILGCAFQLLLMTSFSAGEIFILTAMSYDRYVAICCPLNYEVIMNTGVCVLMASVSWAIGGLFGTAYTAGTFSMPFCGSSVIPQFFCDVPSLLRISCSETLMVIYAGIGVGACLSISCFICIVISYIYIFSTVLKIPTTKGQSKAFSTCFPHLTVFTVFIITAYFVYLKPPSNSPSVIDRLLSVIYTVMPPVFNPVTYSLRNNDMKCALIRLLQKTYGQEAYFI
Outline: as §1

[15] = molecular target: T15, OR14C36 (Homo sapiens) (UniProt Q8NHC7)
T15 sequence (whole entry): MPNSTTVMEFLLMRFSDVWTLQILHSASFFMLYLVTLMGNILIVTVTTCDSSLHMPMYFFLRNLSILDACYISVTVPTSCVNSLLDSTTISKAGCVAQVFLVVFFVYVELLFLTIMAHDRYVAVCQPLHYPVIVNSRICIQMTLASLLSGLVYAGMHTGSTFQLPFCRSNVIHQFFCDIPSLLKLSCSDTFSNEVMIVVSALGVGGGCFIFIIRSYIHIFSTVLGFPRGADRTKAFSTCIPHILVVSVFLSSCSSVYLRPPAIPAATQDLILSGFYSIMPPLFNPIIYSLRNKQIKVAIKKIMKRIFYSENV
Outline: as §1

[16] = molecular target: T16, OR14I1 (Homo sapiens) (UniProt A6ND48)
T16 sequence (whole entry): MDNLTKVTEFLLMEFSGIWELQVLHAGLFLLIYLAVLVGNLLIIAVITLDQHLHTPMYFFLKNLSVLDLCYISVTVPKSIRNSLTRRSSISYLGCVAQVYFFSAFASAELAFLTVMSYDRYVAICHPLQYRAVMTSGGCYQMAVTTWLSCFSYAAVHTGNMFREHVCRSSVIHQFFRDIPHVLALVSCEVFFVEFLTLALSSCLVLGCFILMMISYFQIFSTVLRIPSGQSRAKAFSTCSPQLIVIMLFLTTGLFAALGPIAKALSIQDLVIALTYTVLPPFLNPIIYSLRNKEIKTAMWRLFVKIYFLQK
Outline: as §1

[17] = molecular target: T17, OR14J1 (Homo sapiens) (UniProt Q9UGF5)
T17 sequence (whole entry): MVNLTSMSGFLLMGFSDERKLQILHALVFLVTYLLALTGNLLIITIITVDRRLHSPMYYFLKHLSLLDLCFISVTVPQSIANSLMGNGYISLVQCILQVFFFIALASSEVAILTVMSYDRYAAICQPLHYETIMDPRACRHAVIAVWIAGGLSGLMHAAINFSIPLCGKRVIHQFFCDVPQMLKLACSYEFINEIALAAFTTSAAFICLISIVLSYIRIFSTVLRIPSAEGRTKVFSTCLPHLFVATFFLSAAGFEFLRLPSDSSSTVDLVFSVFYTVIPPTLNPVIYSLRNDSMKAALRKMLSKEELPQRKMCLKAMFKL
Outline: as §1

[18] = molecular target: T18, OR14K1 (Homo sapiens) (UniProt Q8NGZ2)
T18 sequence (whole entry): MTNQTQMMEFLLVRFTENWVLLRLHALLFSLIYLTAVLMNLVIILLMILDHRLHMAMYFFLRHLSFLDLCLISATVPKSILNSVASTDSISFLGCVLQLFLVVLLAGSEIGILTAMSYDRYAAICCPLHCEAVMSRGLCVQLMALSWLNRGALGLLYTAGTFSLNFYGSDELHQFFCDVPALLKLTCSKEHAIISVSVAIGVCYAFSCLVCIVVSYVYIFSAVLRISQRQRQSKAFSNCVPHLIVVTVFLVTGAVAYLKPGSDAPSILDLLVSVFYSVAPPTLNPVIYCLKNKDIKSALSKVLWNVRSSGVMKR
Outline: as §1

Measured: odorant receptor agonist call;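 note: active if original authors judged signal statistically different from baseline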

CC(C)CCO
inactive: [1]

CCCC(=O)C(C)=O
inactive: [1]

C=CC(=C)CCC=C(C)C
inactive: [1]

CCC1OC(=O)C(O)=C1C (stereo unspecified)
inactive: [2] | [3] | [4] | [5] | [6] | [7] | [8] | [9] | [10] | [11] | [12] | [13] | [14] | [15] | [16] | [17] | [18] | [1]
